Columns and labels:
[1] = MTT cell viability assay; assay type: cell-based, rat; conditions: rat, RBL-2H3 cells
Method in brief: (§1)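 Cells grown in DMEM with 10% FBS, penicillin (100 U mL−1) and streptomycin (100 μg mL−1) at 37 °C under humidified 5% CO2. Pure compounds tested at 1 to 400 μM; viability read by MTT assay. Mean, n = 3, relative to untreated (DMSO) control.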

[2] = system: human neutrophils; experiment: Elastase release in fMLF/cytochalasin B-induced human neutrophils; assay type: cell-based; conditions: for inhibition at 10 µM / IC50: Homo sapiens, Neutrophil; for inhibition at 10 µM: read-out: Elastase release % Inhibition; for IC50: read-out: Elastase release IC50
Method in brief: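 Neutrophils isolated from venous blood of healthy adult volunteers aged 20–30 years. Release from activated cells measured with MeO-Suc-Ala-Ala-Pro-Val-p-nitroanilide as elastase substrate. Pure compounds tested at 0.3–10 μM. LY294002 as positive control. Mean ± S.E.M., n = 3–6, vs 0.1% DMSO control; IC50 is the concentration giving 50% inhibition.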

[3] = system: human neutrophils; experiment: Superoxide anion generation in fMLF/cytochalasin B-induced human neutrophils; assay type: cell-based; conditions: for IC50: read-out: Superoxide anion generation IC50
Method in brief: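 Human neutrophils taken from venous blood of healthy volunteers aged 20–30 years. Superoxide from activated cells measured as ferricytochrome c reduction. Pure compounds tested at 0.3–10 μM. Mean ± S.E.M., n = 3–6, vs 0.1% DMSO control; IC50 is the concentration giving 50% inhibition.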

[4] = molecular target: T1, neutrophil elastase (NE) (Homo sapiens, UniProt P08246); experiment: Cell-free elastase enzymatic activity assay; assay type: biochemical; conditions: read-out: Inhibition of elastase enzyme activity
T1 sequence (P08246 30-247 limits assumed): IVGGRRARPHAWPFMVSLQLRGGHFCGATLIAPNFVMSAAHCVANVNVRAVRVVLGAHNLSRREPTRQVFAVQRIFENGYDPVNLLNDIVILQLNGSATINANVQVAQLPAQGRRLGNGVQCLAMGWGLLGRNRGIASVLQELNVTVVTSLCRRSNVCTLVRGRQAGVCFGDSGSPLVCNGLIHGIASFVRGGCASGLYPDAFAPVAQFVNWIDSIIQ
Method in brief: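 Neutrophils (6 × 10^5 cells per mL) preheated 5 min at 37 °C with CaCl2 (1 mM), primed with CB (1.5 μg mL−1) for 2 min, then fMLF (0.1 μM) to release elastase. Cell-free supernatant taken after centrifugation (1000g, 5 min, 4 °C), warmed to 37 °C and given test compound (10 μM) or DMSO for 2 min. MeO-Suc-Ala-Ala-Pro-Val-p-nitroanilide (100 μM) added for 10 min; A405 read. Mean ± S.E.M., n = 4; t-test.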

[5] = system: SARS-CoV-2 M^pro; conditions: read-out: M^pro inhibition IC50; cited from earlier work
[6] = system: RBL-2H3 cells; experiment: A23187-induced degranulation; assay type: cell-based, rat; conditions: mean ± S.E.M.
[7] = system: RBL-2H3 cells; experiment: Antigen-induced degranulation; assay type: cell-based, rat; conditions: for % Inhibition of antigen-induced degranulation: mean ± SEM
[8] = system: human neutrophil elastase; conditions: read-out: Human neutrophil elastase IC50; previous study; cited from earlier work
[9] = system: RBL-2H3 cells; experiment: MTT cell viability assay; assay type: cell-based, rat; conditions: 100 μM; MTT
Method in brief: as §1

[10] = Homo sapiens, Neutrophil, read-out: Superoxide anion generation % Inhibition
[11] = at 10 μM, fMLF/CB-induced human neutrophils, mean ± S.E.M.

CN1CCCC(n2nc(Cc3ccc(Cl)cc3)c3ccccc3c2=O)CC1 (stereo not drawn) [Azelastine, reference compound]
viability at 20 µM [1]: > 90%

COc1cc(O)c2c(=O)c(OC)c(-c3ccc(O)cc3)oc2c1 [Compound 7, kumatakenin]
inhibition at 10 µM [2]: 22.9 ± 4.29% | IC50 [2]: > 10 µM | inhibition at 10 µM [3, 10]: 24.1 ± 2.75% | IC50 ([3]; Homo sapiens, Neutrophil): > 10 µM | inhibition at 10 µM [4]: 20.3 to 27.1% | viability at 100 µM [1]: > 90%

COc1cc(O)c2c(=O)c(OC)c(-c3ccc(O)c(OC)c3)oc2c1 [Compound 9, pachypodol]
inhibition at 10 µM [2]: 31.6 ± 5.02% | IC50 [2]: > 10 µM | inhibition at 10 µM [3, 10]: 67.5 ± 4.55% | IC50 ([3]; Homo sapiens, Neutrophil): 6.07 ± 0.65 µM | inhibition at 10 µM [4]: 20.3 to 27.1% | viability at 100 µM [1]: > 90%

O=c1c(-c2ccc(O)cc2)coc2cc(O)cc(O)c12 [Genistein, reference compound]
inhibition at 10 µM [2]: 31.6 ± 7.29% | IC50 [2]: 16.3 ± 4.26 µM | inhibition at 3 µM [3, 10]: 67% | IC50 ([3]; Homo sapiens, Neutrophil): 1.52 ± 0.17 µM

O=c1cc(-c2ccc(O)c(-c3c(O)cc(O)c4c(=O)cc(-c5ccc(O)cc5)oc34)c2)oc2cc(O)cc(O)c12 [amentoflavone]
IC50 [5]: 8.3 µM

penduletin [Compound 8]
Elastase release % Inhibition [2, 11]: 33.00 ± 7.94% | % Inhibition of A23187-induced degranulation ([6]; 1 μM): 4.8 ± 3.9% | % Inhibition of A23187-induced degranulation ([6]; 10 μM): 25.1 ± 7.3% | Superoxide anion generation % Inhibition [3, 11]: 73.76 ± 5.24% | % Inhibition of antigen-induced degranulation ([7]; 1 μM): 33.9 ± 8.6 % | % Inhibition of antigen-induced degranulation ([7]; 10 μM): 85.8 ± 5.1 % | IC50 ([7]; read-out: Antigen-induced degranulation IC50): 3.8 µM | IC50 [8]: 65.4 µM | % Viability, RBL-2H3 [9]: >90%
